# Compound activity deposited in PubChem BioAssay by several laboratories.
# An excerpt weighted towards active compounds, which were near 3.8% of everything screened.
# CHO parental Ca: signal in parental CHO cells, OX1R antagonist counter-screen | AID 463079 | 330,000 compounds, 0.63% hits | inhibition, % at 5.6 µM | parental CHO-K1, ATP-induced calcium, Fluo-8 fluorescence;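 active = inhibition above that plate's mean sample inhibition plus 3 SD, cut at about 26% in these data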;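 note: 0% = ATP-challenged DMSO wells and 100% = DMSO wells without ATP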
#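 Assay system: untransfected parental CHO cell line. Also added: ATP agonist challenge. Dosing: one dose, 5.6 µM nominal. Measured by: Fluo-8 fluorescence. Read-out: % inhibition. Benchmarks: ATP wells versus no-ATP DMSO wells. Repeats: no replicates.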
# GPR7 antag: antagonists of human GPR7 (neuropeptides B/W receptor 1); inhibition, % at 4.4 µM; AID 1861; GPR7-expressing cells, fluorescence antagonist assay; 290,000 compounds, 1.1% hits; P48145; in the data active = inhibition above about 16%, passing the limit was not always enough;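 note: cells stimulated with the agonist NPW; 0% = agonist with vehicle and 100% = vehicle without agonist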
# OX1R antag-1: human HCRTR1 antagonism. AID 434989. 330,000 compounds, 0.43% hits. O43613. CHO/OX1R cells, Fluo-8 calcium fluorescence, orexin A. inhibition, % at 5 µM;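 active = inhibition above its plate's threshold, mean inhibition of all tested compounds on the plate plus 3 SD, cut at about 37% in these data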;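 note: 0% = orexin A challenge wells and 100% = SB-334867-A antagonist wells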
# Target sequence (O43613 whole entry, looked up): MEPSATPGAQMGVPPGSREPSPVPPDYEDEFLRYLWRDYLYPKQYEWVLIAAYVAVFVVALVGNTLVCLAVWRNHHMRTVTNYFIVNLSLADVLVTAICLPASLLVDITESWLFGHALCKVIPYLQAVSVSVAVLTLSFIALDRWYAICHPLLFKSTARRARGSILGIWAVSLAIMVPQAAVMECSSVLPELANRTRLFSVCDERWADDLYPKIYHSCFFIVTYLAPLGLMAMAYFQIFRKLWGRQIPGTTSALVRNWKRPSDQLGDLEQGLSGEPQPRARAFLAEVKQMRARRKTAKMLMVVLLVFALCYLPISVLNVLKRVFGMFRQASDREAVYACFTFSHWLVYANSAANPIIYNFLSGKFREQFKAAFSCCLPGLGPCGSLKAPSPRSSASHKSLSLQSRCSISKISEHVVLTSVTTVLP
# OX1R antag-2: antagonists of human orexin 1 receptor (OX1R); O43613; inhibition, % at 6.6 µM; OX1R-expressing cells, FRET antagonist read-out; 330,000 compounds, 1.8% hits; in the data active = inhibition mostly above about 38%, no sharp cut-off; inactive = mostly below about 40%;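 note: 0% = agonist challenge alone and 100% = reference antagonist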
# MPTP block: permeability transition pore inhibition | isolated mouse mitochondria, Ca2+ swelling absorbance, 30 min | inhibition, % at 10 µM | 360,000 compounds, 1.4% hits;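 active = inhibition of 50% or more, scaled per plate between neutral and stimulator controls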;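 note: 0% = DMSO wells given calcium and 100% = 1 mM EGTA wells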
# Numbers without * were called inactive; nt = no result given; ! = a repeat was not active.
SMILES,CHO parental Ca,GPR7 antag,OX1R antag-1,OX1R antag-2,MPTP block
CC(C)C[C@H]1C(=O)N2CCC[C@H]2[C@]2(O)O[C@](NC(=O)C3C=C4c5cccc6[nH]c(Br)c(c56)C[C@H]4N(C)C3)(C(C)C)C(=O)N12 (stereo not given in full),-18,nt,-7,58*,-1
COc1ccccc1CN(Cc1cc2cc(C)ccc2[nH]c1=O)Cc1nnnn1Cc1ccco1,-21,-6,4,72*,-3
CC(C)OCCCn1c(=N)c(C(N)=S)cc2c(=O)n3ccccc3nc21,-24,3,-34,75*,2
Cc1ccc(Nc2nc(CSc3nnc(-c4cccnc4)n3-c3ccccc3C)cs2)cc1,-38,1,-6,67*,1
CN(CC(=O)Nc1ccccc1Cl)C(=O)COC(=O)c1ccc(-c2ccc(O)cc2)cc1,0,nt,-24,4,0
CCC(C)C(NC(=O)c1ccccc1)C(=O)Nc1ccc(S(=O)(=O)Nc2cc(C)nc(C)n2)cc1 (stereo not given),-4,nt,-7,2,0
Cc1cccc(N(CC(=O)N/N=C/c2ccc(OCC(=O)NCc3ccco3)cc2)S(C)(=O)=O)c1C,-10,9,-27,22,-3
CS/C(=C/[N+](=O)[O-])Nc1cccc2c1C(C)CC2(C)C (stereo not given),-3,-9,4,13,3
CCOc1cc(/C=C2\CCCc3c2nc2ccccc2c3C(=O)O)ccc1OC,29,-8,32,133*,0
CC(C)C1C(=O)N(Cc2cn(CCC3OCCCO3)nn2)CCS(=O)(=O)N1Cc1ccc(-c2ccc(F)nc2)cc1 (stereo not given),nt,nt,nt,nt,1
CCCCS(=O)(=O)/C=C\C=C/S(=O)(=O)CCCC,2,40*,-30,13,0
Cc1ccc(C(=O)NCCc2ccncc2)cc1,-2,6,-3,-3,-2
CC(=O)N(C1=C(N)C(=O)c2ccccc2C1=O)c1ccccc1,-3,9,-12,46*,1
N#Cc1ccsc1NC(=O)C1CCCN1S(=O)(=O)c1cccs1 (stereo not given),-13,nt,12,53*,-1
Cc1cccc(NC(=O)COC(=O)c2ccc(S(=O)(=O)N3CCCC3)cc2)c1,nt,nt,nt,nt,-1
CC(C)(C)OC(=O)N[C@@H](Cc1ccccc1)c1nnc(S(=O)(=O)Cc2ccccc2)o1,32*,17,30,20,nt
CC1CCC(C(C)C)C(OC(=O)Cn2c(-c3ccc(Br)cc3)[n+](C)c3ccccc32)C1 (stereo not given),30*!,74*,8,17,5
CCN(CC)C(c1ccc(C)cc1)c1nnnn1C1CCCCC1 (stereo not given),26*,-2,-37,25,2
COc1cccc2sc(Nc3nc(-c4ccccn4)cs3)nc12,45*,-6,102*,114*,6
COc1ccc(-c2cc(C(=O)Nc3ccccc3SC)no2)cc1OC,-14,-16,-13,11,-1
COC(=O)c1cc(S(=O)(=O)N2CCN(c3ccc(F)cc3)CC2)c[nH]1,2,4,-1,14,-1
O=C(Nc1ccc(Cl)c(Cl)c1)N1CCCCCC1,33*,-1,19,11,2
O=C(NCc1ccccc1)N1CCN(c2ccc(Cl)c(Cl)c2)CC1,42*,14,38,47,4
COc1ccc(S(=O)(=O)N(CC(=O)N2CCCCCC2)c2ccccc2OC)cc1,-13,8,-14,12,-3
Cn1ncc2c(Nc3ccc(Cl)c(Cl)c3)ncnc21,-12,13,8,65*,1
SMILES,CHO parental Ca,GPR7 antag,OX1R antag-1,OX1R antag-2,MPTP block
COc1ccc(CC(=O)Nc2ccc(OC)nc2)cc1,-2,-5,-5,2,-2
CC(C)c1nc(SCC(=O)Nc2ccc(C(=O)O)cc2)c2c3c(sc2n1)CCCC3,-8,-4,-4,8,-1
Nc1nc(-c2ccccc2)cc(N2CCCCC2)n1,-18,14*,-31,23,1
O=C(CCn1nc(-c2ccccc2)c2ccccc2c1=O)N1CCN(c2ccccc2)CC1,-26,-7,12,62*,1
O=C(/C=C/c1c(Cl)nc2ccccn12)Nc1ccc(F)cc1,-16,-2,-6,53*,-3
CC(=O)Nc1cccc(NC(=O)c2ccc(S(=O)(=O)NCc3ccco3)cc2)c1,nt,nt,nt,nt,1
O=C(CCS(=O)(=O)c1ccccc1)Nc1cccc(-c2nc3ccccc3s2)c1,-5,1,6,55*,19
CCC(C)NC(=O)c1ccc2nc(Cc3ccc(OC)cc3)oc2c1 (stereo not given),-9,-6,-11,20,0
Cc1ccc(C)[n+](CC(=O)N2CCCCC2)c1,nt,-6,nt,nt,-2
